This is an account of results in ChEMBL document CHEMBL2390879, “Inhibition of monoamine oxidase by phthalide analogues” (Bioorg Med Chem Lett, 2013).

For orientation: pIC50 means the IC50 on a negative log10 scale, so that one unit is a factor of ten. A word on the pKi: it is the negative decadic logarithm of the Ki, by convention in mol/L.

pIC50, pKi: −log10 of the molar value.

One data set is filed under the species Homo sapiens. In words: Selectivity index, ratio of IC50 for human recombinant monoamine oxidase-A to IC50 for human recombinant monoamine oxidase-B. The gist of the method:
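Selectivity for MAO-B, given as IC50(MAO-A)/IC50(MAO-B). Both IC50s came from recombinant human enzymes, with kynuramine oxidation to fluorescent […] read at ex 310 / em 400 nm in alkaline medium.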

Data set [1] deals with T1, Amine oxidase [flavin-containing] A (Homo sapiens, UniProt P21397).
T1 sequence (P21397 whole entry): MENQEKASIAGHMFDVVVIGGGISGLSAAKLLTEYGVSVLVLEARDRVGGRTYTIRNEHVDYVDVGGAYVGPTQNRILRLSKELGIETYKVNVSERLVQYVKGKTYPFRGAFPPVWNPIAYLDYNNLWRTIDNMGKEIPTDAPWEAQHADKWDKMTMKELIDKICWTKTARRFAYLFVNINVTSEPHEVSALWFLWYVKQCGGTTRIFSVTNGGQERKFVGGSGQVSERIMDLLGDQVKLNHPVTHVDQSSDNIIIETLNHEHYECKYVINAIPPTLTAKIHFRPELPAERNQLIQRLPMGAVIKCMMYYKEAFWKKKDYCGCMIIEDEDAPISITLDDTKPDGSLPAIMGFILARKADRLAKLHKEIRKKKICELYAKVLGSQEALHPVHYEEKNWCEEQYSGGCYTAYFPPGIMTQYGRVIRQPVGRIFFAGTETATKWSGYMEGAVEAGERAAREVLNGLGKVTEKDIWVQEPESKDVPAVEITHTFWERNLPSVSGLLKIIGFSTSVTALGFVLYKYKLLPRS
In words: Inhibition of human recombinant monoamine oxidase-A assessed as kynuramine conversion to […] after 20 mins by fluorescence spectrophotometric analysis.

Data set [2] addresses T2, Amine oxidase [flavin-containing] B (Rattus norvegicus, UniProt P19643).
T2 sequence (P19643 whole entry): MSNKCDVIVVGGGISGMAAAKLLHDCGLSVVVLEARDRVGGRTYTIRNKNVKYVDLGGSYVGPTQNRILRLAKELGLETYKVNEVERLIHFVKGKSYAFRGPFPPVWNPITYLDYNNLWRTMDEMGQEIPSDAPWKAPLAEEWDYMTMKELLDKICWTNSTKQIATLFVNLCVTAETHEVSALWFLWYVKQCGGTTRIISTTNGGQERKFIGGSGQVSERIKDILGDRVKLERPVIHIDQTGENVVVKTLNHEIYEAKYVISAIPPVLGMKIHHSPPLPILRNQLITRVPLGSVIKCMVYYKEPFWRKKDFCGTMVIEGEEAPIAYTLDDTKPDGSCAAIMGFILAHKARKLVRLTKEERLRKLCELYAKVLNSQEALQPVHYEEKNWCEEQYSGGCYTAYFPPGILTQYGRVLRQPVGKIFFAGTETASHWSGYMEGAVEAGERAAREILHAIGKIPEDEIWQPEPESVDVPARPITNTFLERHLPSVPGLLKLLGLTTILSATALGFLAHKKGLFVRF
In words: Inhibition of rat brain monoamine oxidase-B.

For data set [3], the target named is T3, Amine oxidase [flavin-containing] B (Homo sapiens, UniProt P27338).
T3 sequence (P27338 whole entry): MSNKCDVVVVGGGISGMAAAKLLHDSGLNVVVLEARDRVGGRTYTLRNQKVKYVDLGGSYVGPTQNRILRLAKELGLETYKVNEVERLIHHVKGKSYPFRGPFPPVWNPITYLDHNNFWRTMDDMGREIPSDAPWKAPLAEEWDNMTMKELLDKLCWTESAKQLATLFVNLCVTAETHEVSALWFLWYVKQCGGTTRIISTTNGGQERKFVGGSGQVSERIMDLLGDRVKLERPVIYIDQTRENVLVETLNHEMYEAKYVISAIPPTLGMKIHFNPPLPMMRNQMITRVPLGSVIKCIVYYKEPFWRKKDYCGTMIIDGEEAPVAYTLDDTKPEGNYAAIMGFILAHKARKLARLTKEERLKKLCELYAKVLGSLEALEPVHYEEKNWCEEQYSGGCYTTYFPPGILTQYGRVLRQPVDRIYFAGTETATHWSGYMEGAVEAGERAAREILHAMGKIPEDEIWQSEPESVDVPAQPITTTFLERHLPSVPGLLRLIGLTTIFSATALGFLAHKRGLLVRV
The data set can be described thus: Inhibition of human recombinant monoamine oxidase-B assessed as kynuramine conversion to 6-hydroxyquinoline after 20 mins by fluorescence spectrophotometric analysis.

For data set [4], the target named is T3, Amine oxidase [flavin-containing] B. In words: Ratio of phthalide IC50 to compound IC50 for human recombinant monoamine oxidase-B.
Data set [5] shares this target. In words: Competitive inhibition of human recombinant monoamine oxidase-B using kynuramine as substrate by Cheng and Prusoff equation analysis.
The target is the same in data set [6]. In words: Competitive inhibition of human recombinant monoamine oxidase-B using kynuramine as substrate by Morrison equation analysis.
Data set [7] has the same target. In words: Reversible inhibition of human recombinant monoamine oxidase-B using kynuramine as substrate assessed as residual enzyme activity treated at 100 times IC50 preincubated for 30 mins prior to substrate addition followed by 100 fold dilution measured after 20 mins by fluorescence spectrophotometric analysis relative to control.
Data set [8] has the same target. In words: Quasi-reversible inhibition of human recombinant monoamine oxidase-B using kynuramine as substrate treated at 10 to 100 times IC50 preincubated for 30 mins prior to substrate addition followed by 100 fold dilution measured after 20 mins by fluorescence spectrophotometric analysis.
The target is the same in data set [9]. The data set can be described thus: Competitive inhibition of human recombinant monoamine oxidase-B using kynuramine as substrate by Lineweaver-Burk plot analysis. In short, it runs like this:
(§1)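 Recombinant human MAO-A or MAO-B with kynuramine as substrate. Initial rates were recorded at 4 substrate concentrations, without inhibitor and with three inhibitor concentrations. Lineweaver–Burk (1/v vs 1/[S]) plots were built from these rates. Product […] was read by fluorescence in alkaline medium (ex 310 nm, em 400 nm).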

For data set [10] the target is unchanged. In words: Reversible inhibition of human recombinant monoamine oxidase-B using kynuramine as substrate assessed as residual enzyme activity treated at 10 times IC50 preincubated for 30 mins prior to substrate addition followed by 100 fold dilution measured after 20 mins by fluorescence spectrophotometric analysis relative to control.
The target of data set [11] is T1, Amine oxidase [flavin-containing] A. In words: Irreversible inhibition of human recombinant monoamine oxidase-A using kynuramine as substrate assessed as residual enzyme activity treated at 10 times IC50 preincubated for 30 mins prior to substrate addition followed by 100 fold dilution measured after 20 mins by fluorescence spectrophotometric analysis relative to control.

Data set [12] shares this target. The data set can be described thus: Reversible inhibition of human recombinant monoamine oxidase-A using kynuramine as substrate assessed as residual enzyme activity treated at 10 times IC50 preincubated for 30 mins prior to substrate addition followed by 100 fold dilution measured after 20 mins by fluorescence spectrophotometric analysis relative to control.
Data set [13] has the same target. The data set can be described thus: Reversible inhibition of human recombinant monoamine oxidase-A using kynuramine as substrate assessed as residual enzyme activity treated at 100 times IC50 preincubated for 30 mins prior to substrate addition followed by 100 fold dilution measured after 20 mins by fluorescence spectrophotometric analysis relative to control.

The target is the same in data set [14]. In words: Competitive inhibition of human recombinant monoamine oxidase-A using kynuramine as substrate by Cheng and Prusoff equation analysis.
For data set [15] the target is unchanged. In words: Competitive inhibition of human recombinant monoamine oxidase-A using kynuramine as substrate by Lineweaver-Burk plot analysis. The gist of the method: as §1
Data set [16] addresses T3, Amine oxidase [flavin-containing] B. The data set can be described thus: Inhibition of human recombinant monoamine oxidase-B assessed as kynuramine conversion to […] at 100 uM after 20 mins by fluorescence spectrophotometric analysis.

With `O=C1OCc2ccc(OCc3ccccc3)cc21`, the values for the Ratio IC50 (in the data set listed under Homo sapiens; in data set [4]) were 50 and 1000, respectively. Also, the results for the negative logarithm of the IC50 (pIC50) in [1], in data set [2] and in [3] were 5.92, 6.64 and 7.62, respectively.
For `O=C1OCc2ccc(OCCOc3ccc(Br)cc3)cc21`, in the data set filed under Homo sapiens, the Ratio IC50 is 20. Further, the pIC50 in data set [1] was 6.62; in data set [3], 7.92.
Consider `O=C1OCc2ccccc21`, for which the Ratio IC50 in the data set listed under Homo sapiens turned out to be 1.6. Moreover, the negative logarithm of the IC50 (pIC50) in data set [1] is 4.35; in data set [3], 4.54.
`O=C1OCc2ccc(OCc3cccc(Br)c3)cc21`: the Ratio IC50 in the data set filed under Homo sapiens came to 180. The figures for the pIC50 in data set [1] and in [3] were 6.20 and 8.46, respectively.
Consider `O=C1OCc2ccc(OCc3ccc(C(F)(F)F)cc3)cc21`, for which the pKi is 9.22 in data set [5], 9.34 in data set [6] and 9.15 in data set [9]. In addition, in the data set filed under Homo sapiens, the Ratio IC50 worked out at 214. Moreover, the Activity in data set [7] is recorded as 14%; in data set [10], 68%. The values for the pIC50 in data set [1] and in data set [3] were 6.52 and 8.85, respectively. In [8], the “inhibition (INH)” value was “Active”.
`C#CCN(C)Cc1ccccc1` [PARGYLINE]: in data set [11], the Activity was 1%.
Consider `O=C1OCc2ccc(OCCCc3ccccc3)cc21`, for which the results for the Activity in data set [12] and in [13] were 86% and 45%, respectively. Also, the Ratio IC50 in the data set filed under Homo sapiens was determined as 16. For the same molecule, the results for the negative logarithm of the IC50 (pIC50) in data set [1] and in data set [3] were 7.02 and 8.21, respectively. Also, the values for the negative logarithm of the Ki (pKi) in data set [14] and in [15] were 7.60 and 7.21, respectively.
As to `O=C1OCc2ccc(OCc3ccc(Cl)cc3)cc21`, the Ratio IC50 in the data set listed under Homo sapiens worked out at 61. In addition, the pIC50 in [1] is 6.76; in [3], 8.55.
In the same order, the values of `O=C1OCc2ccc(OCCOc3ccccc3)cc21` are 106, 5.72 and 7.74.
For the molecule `O=C1OCc2ccc(OCCc3ccc(F)cc3)cc21`, the Ratio IC50 in the data set listed under Homo sapiens worked out at 16. The results for the pIC50 in data set [1] and in data set [3] were 5.97 and 7.17, respectively.
As to `O=C1OCc2ccc(OCc3ccc(F)cc3)cc21`, the Ratio IC50 in the data set listed under Homo sapiens was determined as 84. The negative logarithm of the IC50 (pIC50) in [1] was 6.27; in data set [3], 8.19.
Turning to `O=C1OCc2ccc(OCCc3ccccc3)cc21`, in the data set filed under Homo sapiens, the Ratio IC50 was determined as 68. Besides, the negative logarithm of the IC50 (pIC50) is 5.49 in data set [1] and 7.33 in data set [3].
Take `Cc1ccc(COc2ccc3c(c2)C(=O)OC3)cc1`: the Ratio IC50 in the data set listed under Homo sapiens is 118. Besides, the pIC50 in [1] is 5.97; in data set [3], 8.05.
As for `O=C1OCc2ccc(OCC3CCCCC3)cc21`, in the data set listed under Homo sapiens, the Ratio IC50 turned out to be 16. The pIC50 in [1] was 6.73; in data set [3] it was 7.92.
In the same order, the values of `O=C1OCc2ccc(OCc3ccc(I)cc3)cc21` are 189, 6.46 and 8.74.
For `O=C1OCc2ccc(OCCOc3ccc(F)cc3)cc21`, in the data set listed under Homo sapiens, the Ratio IC50 was determined as 43. In addition, the results for the negative-log IC50 (pIC50) in [1] and in [3] were 6.49 and 8.13, respectively.
Consider `O=C1OCc2ccc(OCc3ccc(Br)cc3)cc21`, for which the Ratio IC50 in the data set listed under Homo sapiens turned out to be 96. Further, the pIC50 in data set [1] was 6.64; in data set [3], 8.62.
On to `Cc1ccc(CCOc2ccc3c(c2)C(=O)OC3)cc1`, for which the Ratio IC50 in the data set filed under Homo sapiens was 90. For the same molecule, the pIC50 in data set [1] is 5.13; in [3], 7.09.
The matching figures for `O=C1OCc2ccc(OCCOc3ccc(Cl)cc3)cc21`: 13, 6.86 and 7.96.
In the case of `O=C1OCc2ccc(OCCc3ccc(Cl)cc3)cc21`, in the data set filed under Homo sapiens, the Ratio IC50 is 10. The pIC50 in data set [1] is 6.30; in data set [3] it was 7.32.
As for `O=C1OCc2ccc(NCc3ccccc3)cc21`, the “inhibition (INH)” value in data set [16] is recorded as “Not Active”. The pIC50 in data set [1] is 4.22.
